The RNAGym collection of RNA variant scans (doi:10.1002/anie.201605470)

B1: Osa-1-4 twister ribozyme (parent)
chain: CCGCCUAACACUGCCAAUGCCGGUCCCAAGCCCGGAUAAAAGUGGAGGGGGCGG

Variants of: B1
Experiment: self-cleavage, relative activity (ratio to wild type); higher = more cleavage; co-transcriptional
How it was run: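 A DNA template for a 54-nucleotide Oryza sativa twister ribozyme was synthesised with 97 % wild-type base and 1 % of each other base at the 48 positions downstream of the cleavage site. It was transcribed in vitro for 2 h at 37 °C, allowing co-transcriptional self-cleavage, then reverse-transcribed with a template-switching oligonucleotide, PCR-amplified and deep-sequenced. Cleavage status was scored from reads with or without upstream sequence. Relative activity is fraction cleaved normalised to wild type.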

| Variant | self-cleavage |
| --- | --- |
| A17C G51C | 0.13 |
| A17C G51A | 0.32 |
| A16U U12C | 0.47 |
| A16U U12A | 0.92 |
| A16U U12G | 0.16 |
| A17C G49U | 0.05 |
| A17C G49C | 0.04 |
| A17C G49A | 0.05 |
| A16U G34A | 0.73 |
| A16U G34C | 0.51 |
| A16U G34U | 0.67 |
| A17G C27G | 0.13 |
| A17G C27U | 0.29 |
| A17G C27A | 0.35 |
| A16U C27A | 0.2 |
| A16U C27U | 0.17 |
| A16U C27G | 0.06 |
| A16U G35C | 0.17 |
| A16U G35A | 0.76 |
| A16U G35U | 0.82 |
| A16U C15A | 0.35 |

| Variant | self-cleavage |
| --- | --- |
| A16U C15U | 0.18 |
| A16U C15G | 0.31 |
| A17G C14U | 0.69 |
| A17G C14A | 0.19 |
| A17G C14G | 0.29 |
| A16U U24G | 0.02 |
| A16U U24C | 0.29 |
| A16U U24A | 0.15 |
| A17C G44C | 0.72 |
| A17C G44U | 0.7 |
| A17C G44A | 0.81 |
| A17C G23A | 0.07 |
| A17C G23U | 0.04 |
| A17C G23C | 0.03 |
| A16U C33U | 0.71 |
| A16U C33A | 0.11 |
| A16U C33G | 0.04 |
| A17G A39G | 0.94 |
| A17G A39C | 0.91 |
| A17G A39U | 0.95 |
| A16U A46C | 0.07 |

| Variant | self-cleavage |
| --- | --- |
| A16U A46G | 0.05 |
| A16U A46U | 0.05 |
| A16U C25G | 0.08 |
| A16U C25U | 0.84 |
| A16U C25A | 0.11 |
| A16U G49C | 0.06 |
| A16U G49A | 0.11 |
| A16U G49U | 0.11 |
| A17C G54A | 0.9 |
| A17C G54U | 0.91 |
| A17C G54C | 0.87 |
| A17G A41G | 0.94 |
| A17G A41C | 0.9 |
| A17G A41U | 0.94 |
| A17C A39U | 0.73 |
| A17C A39C | 0.52 |
| A17C A39G | 0.86 |
| A17C A41G | 0.68 |
| A17C A41U | 0.81 |
| A17C A41C | 0.68 |
| A16U C20U | 0.89 |

| Variant | self-cleavage |
| --- | --- |
| A16U C20G | 0.15 |
| A16U C20A | 0.69 |
| A16U U37A | 0.83 |
| A16U U37G | 1 |
| A16U U37C | 1.06 |
| A16U G42U | 0.73 |
| A16U G42C | 0.33 |
| A16U G42A | 0.8 |
| A16U A39G | 0.4 |
| A16U A39C | 0.93 |
| A16U A39U | 0.87 |
| A17G A38C | 0.96 |
| A17G A38G | 0.99 |
| A17G A38U | 0.97 |
| A17G A7U | 0.1 |
| A17G A7C | 0.08 |
| A17G A7G | 0.49 |
| A17C G50U | 0.86 |
| A17C G50A | 0.51 |
| A17C G50C | 0.9 |
